Publication PMC9585524 (ACS Bio & Med Chem Au, 2022)
Entries after “also recorded” stand apart in the source; their conditions may differ.

Legend:
[1] = tested on: SphK2 in U937 cells; test: FTY720-P levels in U937 cells; format: cell-based, human; conditions: 1 μM FTY720 and 14c at 30–1000 nM, Figure 5B, duplicate
Outline: (§1)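 U937 cells were grown in RPMI 1640 with 10% FBS, then moved to 0.5% FBS for 24 h. They were treated 2 h with test compound (30–1000 nM) plus 1 μM FTY720. Pellets (2–3 × 10^6 cells) were extracted in methanol/chloroform with deuterated internal standards and base-treated. S1P and FTY720-P were measured by LC-MS/MS, in duplicate.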

[2] = target: T1, hSphK2 (Homo sapiens, UniProt Q9NRA0); format: biochemical
T1 sequence (Q9NRA0 1-618 isoform Q9NRA0-2): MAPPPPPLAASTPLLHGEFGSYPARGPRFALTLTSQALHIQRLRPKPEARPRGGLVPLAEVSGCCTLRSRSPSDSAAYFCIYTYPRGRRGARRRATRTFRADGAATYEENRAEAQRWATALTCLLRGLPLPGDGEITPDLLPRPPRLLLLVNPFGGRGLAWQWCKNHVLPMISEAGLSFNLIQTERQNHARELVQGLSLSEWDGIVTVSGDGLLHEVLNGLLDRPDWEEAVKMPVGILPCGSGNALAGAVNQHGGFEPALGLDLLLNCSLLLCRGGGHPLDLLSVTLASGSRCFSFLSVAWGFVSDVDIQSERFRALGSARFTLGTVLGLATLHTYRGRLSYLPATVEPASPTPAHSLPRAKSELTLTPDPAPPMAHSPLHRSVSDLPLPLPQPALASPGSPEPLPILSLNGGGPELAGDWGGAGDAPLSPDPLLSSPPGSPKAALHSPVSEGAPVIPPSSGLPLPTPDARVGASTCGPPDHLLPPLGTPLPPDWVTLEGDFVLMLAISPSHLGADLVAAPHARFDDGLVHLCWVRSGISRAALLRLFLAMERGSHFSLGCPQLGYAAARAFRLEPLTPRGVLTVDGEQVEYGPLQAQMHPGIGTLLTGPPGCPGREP

[3] = tested on: blood S1P; test: Blood S1P in C57BL/6 mice after a single intraperitoneal dose, LC-MS/MS; format: in vivo; conditions: for S1P levels in blood: 5 mg/kg single intraperitoneal injection
Outline: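 Male C57BL/6J mice in groups of four received 5 mg/kg test compound i.p. in 2% hydroxypropyl-β-cyclodextrin, and controls got an equal volume of vehicle. Blood was drawn at set times, with the earliest 1–2 min post-dose. Whole blood (10 μL) was extracted in methanol/chloroform with d7-S1P/d7-sphingosine internal standards (48 °C, 16 h), then treated with KOH/methanol. S1P was quantified by LC-MS/MS MRM (380.4 → 264.4).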

[4] = tested on: U937 cells; test: S1P levels in U937 cells by LC-MS/MS; format: cell-based, human; conditions: varying concentrations of 14c, 2 h, Figure 5A, duplicate
Outline: as §1

[5] = tested on: estrogen receptors; conditions: cited from earlier work

| SMILES | FTY720-P levels in U937 cells [1] | selectivity for SphK2 over SphK1 [2] | S1P levels in blood ([3]; 4 h post dosing) | S1P levels in blood ([3]; after 24 h) | circulating (blood) S1P levels ([3]; mice, 5 mg/kg, overall statement) | S1P levels in U937 cells [4] | action at estrogen receptors [5] |
| --- | --- | --- | --- | --- | --- | --- | --- |
| Cl.N=C(N)N1CCC[C@H]1c1nc(-c2ccc(CCC3CCCCC3)c(C(F)(F)F)c2)no1 [14c, (S)-2-(3-(4-(2-Cyclohexylethyl)-3-(trifluoromethyl)phenyl)-1,2,4-oxadiazol-5-yl)pyrrolidine-1-carboximidamide Hydrochloride] | concentration-dependent decrease | ~200 fold | doubling | returning close to baseline | sustained increase; also recorded: profound increases | dose-dependent decrease | – |
| O=C(NCc1ccncc1)C12CC3CC(C1)CC(c1ccc(Cl)cc1)(C3)C2 [compound 1] | – | – | – | – | – | – | tamoxifen-mimetic |
